# Results taken from ChEMBL document CHEMBL1147345, “Appenolides A-C: three new antifungal furanones from the coprophilous fungus Podospora appendiculata” (1993).
# Calls of active or inactive are those of the source. No cut-off for these calls is given here.
# Experiments:
# Assay type in all cases: functional
# Ascobolus stercorarius = assay: Antifungal activity against Ascobolus furfuraceus NRRL 6460 assessed as reduction in radial growth rate at 50 ug/disk by centerpoint inoculation disk assay
# Candida albicans = assay: Antifungal activity against Candida albicans ATCC 14053 at 150 ug/disk by standard disk assay; settings: read-out: IZ
# How it was run: (§1)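 Standard disc assay with 150 µg of compound loaded per disc. Activity is read as the zone of inhibition around the disc, in mm.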
# Sordaria fimicola = assay: Antifungal activity against Sordaria fimicola NRRL 6459 assessed as reduction in radial growth rate at 150 ug/disk by centerpoint inoculation disk assay
# Bacillus subtilis = assay: Antibacterial activity against Bacillus subtilis ATCC 6051 at 150 ug/disk by standard disk assay; settings: for zone of inhibition at 150 µg/disc: read-out: IZ; how it was run: as §1
Structure (SMILES),Activity (Ascobolus stercorarius),zone of inhibition at 150 µg/disc (Candida albicans) [mm],Activity (Sordaria fimicola),zone of inhibition at 150 µg/disc (Bacillus subtilis) [mm],Activity (Bacillus subtilis)
CCC(O)CCCC/C=C/C1=C(C)C(=O)OC1 (configuration not stated) [APPENOLIDE C],Active,12,Active,8,–
CC1=C(/C=C/CCCCCC(C)O)COC1=O (configuration not stated) [APPENOLIDE B],Active,12,Active,8,–
CC(=O)CCCCC/C=C/C1=C(C)C(=O)OC1 [APPENOLIDE A],26%,12,54%,–,inactive
